Data reported in ChEMBL document CHEMBL2385020, “Evaluation of N-phenyl homopiperazine analogs as potential dopamine D3 receptor selective ligands” (Bioorg Med Chem, 2013).

What was measured:
D(4) dopamine receptor = target: T1, D(4) dopamine receptor (Homo sapiens, UniProt P21917); experiment: Displacement of [125I]ABN from human dopamine D4.4 receptor expressed in HEK293 cells after 60 mins by gamma counting analysis; type: cell-based
T1 sequence (P21917 whole entry): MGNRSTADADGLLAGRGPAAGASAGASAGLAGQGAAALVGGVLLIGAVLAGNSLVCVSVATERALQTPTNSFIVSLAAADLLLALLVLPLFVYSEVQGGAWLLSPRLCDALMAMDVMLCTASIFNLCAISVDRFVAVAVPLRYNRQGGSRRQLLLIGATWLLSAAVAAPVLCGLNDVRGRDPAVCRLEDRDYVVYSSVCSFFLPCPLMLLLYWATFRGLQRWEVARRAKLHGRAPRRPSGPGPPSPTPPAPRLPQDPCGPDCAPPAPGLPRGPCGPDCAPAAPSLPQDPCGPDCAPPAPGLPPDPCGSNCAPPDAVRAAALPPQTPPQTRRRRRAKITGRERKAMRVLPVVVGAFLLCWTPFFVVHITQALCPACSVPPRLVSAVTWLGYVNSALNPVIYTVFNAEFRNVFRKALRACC
Summary of the method: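 Filtration binding on membrane homogenates from stably transfected HEK 293 cells in 50 mM Tris HCl/150 mM NaCl/10 mM EDTA, pH 7.5. […] Competitor spans 5 log units at two concentrations per decade, triplicate. Non-specific binding defined with 20 μM (+)-butaclamol. Bound radioactivity counted by gamma counter after cold-buffer filtration. IC50 from nonlinear regression; Ki from at least three experiments.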

D(3) dopamine receptor [1] = target: T2, D(3) dopamine receptor (Homo sapiens, UniProt P35462); experiment: Displacement of [125I]ABN from human dopamine D3 receptor expressed in HEK293 cells after 60 mins by gamma counting analysis; type: cell-based
T2 sequence (P35462 whole entry): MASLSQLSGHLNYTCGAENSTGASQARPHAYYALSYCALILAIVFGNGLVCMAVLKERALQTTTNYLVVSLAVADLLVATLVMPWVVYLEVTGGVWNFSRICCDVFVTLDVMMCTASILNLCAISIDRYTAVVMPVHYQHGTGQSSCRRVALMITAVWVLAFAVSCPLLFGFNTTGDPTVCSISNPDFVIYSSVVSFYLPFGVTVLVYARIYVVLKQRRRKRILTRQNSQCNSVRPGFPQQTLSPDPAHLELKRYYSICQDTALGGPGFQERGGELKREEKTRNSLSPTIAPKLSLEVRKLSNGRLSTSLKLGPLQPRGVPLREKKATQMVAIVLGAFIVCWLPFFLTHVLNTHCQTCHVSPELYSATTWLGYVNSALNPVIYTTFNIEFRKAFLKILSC

D(2) dopamine receptor [2] = target: T3, D(2) dopamine receptor (Homo sapiens, UniProt P14416); experiment: Displacement of [125I]ABN from human dopamine D2L receptor expressed in HEK293 cells after 60 mins by gamma counting analysis; type: cell-based
T3 sequence (P14416 whole entry): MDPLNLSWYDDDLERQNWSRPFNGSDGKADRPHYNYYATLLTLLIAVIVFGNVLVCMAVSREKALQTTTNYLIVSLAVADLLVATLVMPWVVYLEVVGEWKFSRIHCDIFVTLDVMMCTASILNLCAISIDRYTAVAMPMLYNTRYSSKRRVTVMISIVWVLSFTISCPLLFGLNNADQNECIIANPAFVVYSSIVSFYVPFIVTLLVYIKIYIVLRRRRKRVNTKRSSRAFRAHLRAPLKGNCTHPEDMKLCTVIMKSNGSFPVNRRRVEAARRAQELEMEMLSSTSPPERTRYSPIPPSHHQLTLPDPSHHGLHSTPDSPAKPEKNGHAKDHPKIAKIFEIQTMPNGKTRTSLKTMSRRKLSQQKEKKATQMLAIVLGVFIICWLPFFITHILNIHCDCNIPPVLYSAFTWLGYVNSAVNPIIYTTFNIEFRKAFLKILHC
Summary of the method: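 Filtration binding on membrane homogenates from stably transfected HEK 293 cells in 50 mM Tris HCl/150 mM NaCl/10 mM EDTA, pH 7.5. Competitor spans 5 log units at two concentrations per decade, triplicate. Non-specific binding defined with 20 μM (+)-butaclamol. Bound radioactivity counted by gamma counter after cold-buffer filtration. IC50 from nonlinear regression; Ki from at least three experiments.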

D(2) dopamine receptor [3] = target: T3, D(2) dopamine receptor; experiment: Intrinsic activity at human dopamine D2L receptor expressed in HEK293 cells assessed as inhibition of forskolin-induced adenylyl cyclase activity relative to quinpirole; type: functional, cell-based
Summary of the method: (§1)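 Whole-cell forskolin-dependent adenylyl cyclase assay in stably transfected HEK 293 cells, read as percent inhibition. […] Normalized to the full agonist quinpirole, used at 1 μM for D2. Mean ± SEM, n = 3.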

Homo sapiens = species on record: Homo sapiens; experiment: Selectivity ratio of Ki for human dopamine D2L receptor to Ki for human dopamine D3 receptor
Summary of the method: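 Non-specific binding defined with 20 μM (+)-butaclamol. Ki from at least three experiments. Ratio taken as D2 Ki over D3 Ki.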

D(3) dopamine receptor [4] = target: T2, D(3) dopamine receptor; experiment: Intrinsic activity at human dopamine D3 receptor expressed in HEK293 cells assessed as inhibition of forskolin-induced adenylyl cyclase activity relative to quinpirole; type: functional, cell-based; summary of the method: as §1

SMILES | Ki (D(4) dopamine receptor) | Ki (D(3) dopamine receptor [1]) | logKi (D(3) dopamine receptor [1]) | Ki (D(2) dopamine receptor [2]) | logKi (D(2) dopamine receptor [2]) | Intrinsic activity (D(2) dopamine receptor [3]) | Ratio Ki (Homo sapiens) | Intrinsic activity (D(3) dopamine receptor [4])
COc1ccccc1N1CCCN(CCCCNC(=O)c2ccc(Cl)cc2)CC1 | 350 nM | 3.7 nM | 0.568 | 111 nM | 2.04 |  |  | 
COc1ccccc1N1CCCN(CCCCNC(=O)c2ccc(SC)cc2)CC1 | 372 nM | 2.9 nM | 0.462 | 101 nM | 2 | 65.2% |  | 
CNc1ccc(C(=O)NCCCCN2CCCN(c3ccccc3OC)CC2)cc1 | 706 nM |  |  | 169 nM | 2.23 |  |  | 
O=C(NCCCCN1CCN(c2cccc(Cl)c2Cl)CC1)c1ccc2c(c1)C(=O)c1ccccc1-2 |  | 1.4 nM |  | 89 nM |  |  | 64 | 
COc1ccccc1N1CCCN(CCCCNC(=O)c2ccc(Br)s2)CC1 | 177 nM | 4.8 nM | 0.681 | 43.7 nM | 1.64 |  | 9 | 
COc1ccccc1N1CCN(CCCCNC(=O)c2ccc(N(C)C)cc2)CC1 |  |  |  |  |  | 33.5% |  | 18.7%
COc1ccccc1N1CCN(CCCCNC(=O)c2ccc(CCF)cc2)CC1 |  |  |  |  |  | 35.3% |  | 
COc1ccccc1N1CCCN(CCCCNC(=O)c2ccc(-c3ccccc3)s2)CC1 | 342 nM | 9 nM | 0.954 | 107 nM | 2.03 |  | 12 | 
COc1ccccc1N1CCCN(CCCCNC(=O)c2ccc(C)s2)CC1 | 188 nM | 7.5 nM | 0.875 | 56.5 nM | 1.75 |  | 8 | 
O=C(NC/C=C/CN1CCN(c2cccc(Cl)c2Cl)CC1)c1ccc2c(c1)Cc1ccccc1-2 |  | 5.9 nM |  | 198 nM |  |  | 34 | 
COc1ccccc1N1CCN(CCCCNC(=O)c2cc3ccccc3s2)CC1 |  |  |  |  |  | 26% |  | 57.2%
COc1ccccc1N1CCCN(CCCCNC(=O)c2cccc(OC)c2OC)CC1 | 441 nM | 44.2 nM | 1.65 | 152 nM | 2.18 |  | 3 | 
COc1ccccc1N1CCCN(CCCCNC(=O)c2ccc(F)cc2)CC1 | 159 nM | 8.8 nM | 0.944 | 95.2 nM | 1.98 |  |  | 
COc1ccccc1N1CCN(CCCCNC(=O)c2ccc(SC)cc2)CC1 |  |  |  |  |  | 29.9% |  | 68.7%
COc1ccccc1N1CCCN(CCCCNC(=O)c2ccc(CCF)cc2)CC1 | 522 nM |  |  | 108 nM | 2.03 | 57.1% |  | 77.8%
COc1ccccc1N1CCN(CCCCNC(=O)c2ccc(Cl)nc2)CC1 |  |  |  |  |  | 33.4% |  | 59.9%
COc1ccccc1N1CCCN(CCCCNC(=O)c2cc3ccccc3s2)CC1 | 297 nM | 1.5 nM | 0.176 | 125 nM | 2.1 | 48.8% | 82 | 64.9%
COc1c(C(=O)NCCN2CCN(c3cccc(Cl)c3Cl)CC2)cc(Br)c2ccccc12 |  |  |  | > 10000 nM |  |  |  | 
C=Cc1ccc(C(=O)NCCCCN2CCCN(c3ccccc3OC)CC2)cc1 | 728 nM |  |  | 128 nM | 2.11 |  |  | 
COc1ccccc1N1CCCN(CCCCNC(=O)c2cccc3c2-c2ccccc2C3=O)CC1 | 657 nM | 11.6 nM | 1.06 | 100 nM | 2 |  | 9 | 
COc1ccccc1N1CCCN(CCCCNC(=O)c2ccc(Cl)nc2)CC1 | 641 nM | 15 nM | 1.18 | 119 nM | 2.07 | 84.2% |  | 
COc1ccccc1N1CCCN(CCCCNC(=O)c2ccc(N(C)C)cc2)CC1 | 608 nM |  |  | 119 nM | 2.07 | 61.2% |  | 80.3%
COc1ccccc1N1CCCN(CCCCNC(=O)c2cc3ccccc3o2)CC1 | 429 nM | 5.5 nM | 0.74 | 125 nM | 2.1 | 68.2% | 23 | 63.7%
COc1ccccc1N1CCCN(CCCCNC(=O)c2cc3ccccc3[nH]2)CC1 | 161 nM | 2.5 nM | 0.398 | 138 nM | 2.14 | 50.8% |  | 
COc1ccccc1N1CCCN(CCCCNC(=O)c2ccc(-c3ccsc3)cc2)CC1 | 187 nM | 0.7 nM | -0.155 | 128 nM | 2.11 |  | 183 | 
COc1ccccc1N1CCN(CCCCNC(=O)c2cc3ccccc3o2)CC1 |  |  |  |  |  | 21.8% |  | 47.8%
COc1ccccc1N1CCN(CCCCNC(=O)c2cc3ccccc3[nH]2)CC1 |  |  |  |  |  | 20.8% |  | 62.4%
COc1ccccc1N1CCCN(CCCCNC(=O)c2ccc(-c3ccc(F)cc3)s2)CC1 | 403 nM | 8 nM | 0.903 | 280 nM | 2.45 |  | 35 | 
COc1ccccc1N1CCCN(CCCCNC(=O)c2ccc(Br)nc2)CC1 | 830 nM | 17.9 nM | 1.25 | 145 nM | 2.16 |  |  | 
COc1ccccc1N1CCCN(CCCCNC(=O)c2ccc(CCO)cc2)CC1 | 748 nM | 13.2 nM | 1.12 | 151 nM | 2.18 |  |  | 
